The source of these data is ChEMBL document CHEMBL2203019, “Cytotoxic cyclic depsipeptides from the Australian marine sponge Neamphius huxleyi” (J Nat Prod, 2012).

One experiment concerns PC-3. Description: Cytotoxicity against human PC3 cells after 72 hrs by alamar blue assay. Type of experiment: functional, cell-based. The settings on record: PC-3, 72 h. The method, boiled down: (§1)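 Cells were grown in RPMI with 10% FBS and penicillin/streptomycin (37 °C, 5% CO2). Plates held 1000 cells/well and were left overnight to adhere. Compounds were given for 72 h over 10 concentrations from 100 μM to 3 nM final, with 1% DMSO. Viability was read with Alamar blue at 10% final for 24 h (fluorescence ex 535/em 590 nm). Each concentration was run in triplicate. IC50 was fitted by nonlinear regression, as mean ± SD of two experiments. Vincristine served as positive control.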

For experiment [1], the system named is A549. Description: Cytotoxicity against human A549 cells assessed as cell proliferation at 100 nM after 48 hrs by confocal microscopic analysis.
Experiment [2] deals with A549. Briefly: Cytotoxicity against human A549 cells assessed as cell index at 100 nM after 72 hrs by alamar blue assay. It counts as functional, cell-based. The settings on record: in the assay text read “xCelligence impedance assay” for “alamar blue assay”. The method, boiled down: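 Real-time impedance (cell index) was recorded on an xCelligence system. A549 cells were seeded at 4000/well, settled 30 min at room temperature, then recorded at 37 °C, 5% CO2. Next day, half the medium was swapped for medium holding 2× compound. Vehicle was 1% DMSO. Runs were in triplicate, in two independent experiments. Readings were taken every minute for 2 h, then hourly to 72 h.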

Experiment [3] concerns A549. Description: Cytotoxicity against human A549 cells after 72 hrs by alamar blue assay. It counts as functional, cell-based. The settings on record: A549, 72 h. An outline of the steps: (§2)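 Cells were kept in DMEM with 10% FBS and penicillin/streptomycin at 37 °C and 5% CO2. 1000 cells/well adhered overnight, then were exposed for 72 h to a 10-point series from 100 μM to 3 nM final (1% DMSO). Alamar blue was added to 10% final for 24 h, and fluorescence was read at ex 535/em 590 nm. Triplicates were run. IC50 came from nonlinear regression, as mean ± SD of two independent experiments. Vincristine was the positive control.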
Background: The colour change of resazurin is a common sign of viable cells or microbes.

In the next experiment the test system is HeLa. Description: Cytotoxicity against human HeLa cells after 72 hrs by alamar blue assay. Type of experiment: functional, cell-based. The method, boiled down: as §1
A further experiment relates to LNCaP. Description: Cytotoxicity against human LNCAP cells after 72 hrs by alamar blue assay. It counts as functional, cell-based. The method, boiled down:
as §1

For another experiment, the system named is NFF. Description: Cytotoxicity against human NFF cells after 72 hrs by alamar blue assay. Type of experiment: cell-based. The method, boiled down:
as §2

Experiment [4] can be described thus: Cytotoxicity against human HEK cells after 72 hrs by alamar blue assay. The settings on record: HEK293, 72 h. Type of experiment: cell-based. The method, boiled down: as §2

Structures are written as SMILES. Where a name gives a salt, the structure may show the parent alone. Activity calls are given as the source filed them. No cut-off for these calls is given here.

A word on the IC50: it is the concentration needed to halve the response being measured. Consider `CCC(C)C[C@@H](C)[C@@H](O)[C@@H](C)C(=O)N[C@@H](CC(N)=O)C(=O)N[C@@H](CCCNC(=N)N)[C@@H](O)[C@@H](O)C(=O)NC(C(=O)N[C@H]1C(=O)N[C@H]([C@H](C)O)C(=O)N[C@H](CCCNC(=N)N)C(=O)N[C@@H](CC(C)C)C(=O)N(C)[C@@H](CCC(N)=O)C(=O)N[C@H]([C@H](OC)c2ccc(O)cc2)C(=O)N2CCCC[C@H]2C(=O)O[C@@H]1C)C(C)C(C)C(N)=O` (relative stereo), for which the IC50 in the experiment on PC-3 was 130 nM; in the experiment on A549 [3], 91 nM; in the experiment with HeLa, 210 nM; in the experiment with LNCaP, 110 nM; in the experiment with NFF it was 150 nM; in experiment [4], 88 nM. For the same compound, the result in the experiment with A549 [1] and in the experiment with A549 [2] was inactive.
For `CO[C@H](c1ccc(O)cc1)[C@H]1NC(=O)[C@H](CCC(=O)O)N(C)C(=O)[C@H](CC(C)C)NC(=O)[C@@H](CCCNC(=N)N)NC(=O)[C@@H]([C@H](C)O)NC(=O)[C@H](NC(=O)C(NC(=O)[C@H](O)[C@H](O)[C@H](CCCNC(=N)N)NC(=O)[C@H](CC(N)=O)NC(=O)[C@H](C)[C@H](O)[C@H](C)CC(C)C)C(C)C(C)C(N)=O)[C@@H](C)OC(=O)[C@@H]2CCCCN2C1=O` (relative stereo), the IC50 stood at 110 nM with PC-3; 131 nM in the experiment with A549 [3]; 170 nM with HeLa; 190 nM in the experiment with LNCaP; 260 nM with NFF; 160 nM in experiment [4].
As for `CO[C@H](c1ccc(O)cc1)[C@H]1NC(=O)[C@H](CCC(N)=O)N(C)C(=O)[C@H](CC(C)C)NC(=O)[C@@H](CCCNC(=N)N)NC(=O)[C@@H]([C@H](C)O)NC(=O)[C@H](NC(=O)C(NC(=O)[C@H](O)[C@H](O)[C@H](CCCNC(=N)N)NC(=O)[C@H](CC(N)=O)NC(=O)[C@H](C)[C@H](O)[C@H](C)CC(C)C)C(C)C(C)C(N)=O)[C@@H](C)OC(=O)[C@@H]2CCCCN2C1=O` (relative stereo), the IC50 came out at 170 nM with PC-3; 130 nM in the experiment with A549 [3]; 110 nM with HeLa; 230 nM with LNCaP; 370 nM in the experiment on NFF; 200 nM in experiment [4].
`CC[C@]1(O)C[C@H]2CN(CCc3c([nH]c4ccccc34)[C@@](C(=O)OC)(c3cc4c(cc3OC)N(C=O)[C@H]3[C@@](O)(C(=O)OC)[C@H](OC(C)=O)[C@]5(CC)C=CCN6CC[C@]43[C@@H]65)C2)C1` [VINCRISTINE SULFATE]: the IC50 was found to be 15 nM in the experiment on PC-3; 20 nM with A549 [3]; 36 nM with HeLa; 6.1 nM in the experiment on LNCaP; 17 nM in the experiment on NFF; 31 nM in experiment [4].
